Two compounds from ChEMBL document CHEMBL4346667 (Eur J Med Chem, 2019) can be followed below.

Test [1] deals with Tubulin. As to the kind of experiment: Binding affinity to tubulin (unknown origin) assessed as dissociation constant by SPR analysis. The class given is protein-complex assay, Homo sapiens. The method, boiled down:
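Tubulin immobilised to about 800 mDeg. Injected at 60 µL/min for 300 s; PBS with 0.5% DMSO as running buffer. Measured at 25 °C, with dilution-corrected peak areas.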
(SPR reads the build-up and loss of mass on a sensor chip optically.)

The subject of test [2] is L02. The test is described as follows: Antiproliferative activity against human HL7702 cells assessed as reduction in cell viability after 48 hrs by MTT assay. Particulars: L02, 48 h. Type of test: functional, cell-based. The method, boiled down:
(§1)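 Cells grown at 37 °C, 5% CO2; HeLa, HepG2, H8, HL7702 in RPMI 1640 + 10% fetal calf serum, others in high-glucose DMEM + 10% fetal calf serum. Log-phase cells seeded at 4000-12000/well by doubling time. Attached cells were given 10-fold dilutions, 100 µM to 10 nM (DMSO 0.1% v/v), for 48 h. MTT (2 mg/mL) 4 h, formazan in DMSO, A492. IC50 from triplicate means.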

Test [3] has as its system MRC5. As to the kind of experiment: Antiproliferative activity against human MRC5 cells assessed as reduction in cell viability after 48 hrs by MTT assay. The class given is functional, cell-based. Particulars: MRC5, 48 h. Summed up: as §1
Test [4] deals with HMEC. As to the kind of experiment: Antiproliferative activity against human HMEC cells assessed as reduction in cell viability after 48 hrs by MTT assay. Type of test: functional, cell-based. The method, boiled down: as §1
(In general: Tetrazolium dyes change colour on reduction, which living cells bring about.)

The subject of test [5] is MCF7. The test is described as follows: Induction of apoptosis in human MCF7 cells at 250 nM after 48 hrs by Annexin V-FITC/propidium iodide staining-based flow cytometric analysis relative to control (reference value: 11.6%). Type of test: functional. Summed up:
(§2)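 MCF7 cells were seeded in 6-well plates and exposed after adhering to graded concentrations for 48 h, in cycles of 6 h on and 6 h off. They were then stained with annexin V (1 µg/mL) and PI (0.5 µg/mL) in Ca2+-enriched binding buffer for 15 min in the dark at room temperature. Flow cytometry recorded 10,000 events, FL1 versus FL2. Apoptosis was taken as early plus late stage, with at least 3 repeats.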

For test [6], the system named is A549. As to the kind of experiment: Antiproliferative activity against human A549 cells assessed as reduction in cell viability after 48 hrs by MTT assay. Type of test: functional, cell-based. Particulars: A549, 48 h. Summed up: as §1
For test [7], the target named is T1, Tubulin (Homo sapiens) (UniProt P68371+Q9H4B7+P0DPH7+P68366+Q13509+Q71U36+P04350+Q3ZCM7+P07437+P68363+Q9BQE3+Q6PEY2+Q13885+Q9BVA1+Q9BUF5). The test is described as follows: Ratio of Kd for PTOX to Kd for test compound for tubulin (unknown origin) by surface plasmon resonance analysis. Type of test: protein-complex assay. The method, boiled down:
(§3)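 SPR binding to immobilised tubulin (up to 800 mDeg) was measured at 25 °C. Compounds were diluted two-fold from 80 to 2.5 µM in PBS with 0.5% DMSO. They were injected at 60 µL/min for 300 s, with PBS containing 0.5% DMSO as running buffer. Kd values came from the titration data.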

In test [8] the test system is HeLa. As to the kind of experiment: Antiproliferative activity against human HeLa cells assessed as reduction in cell viability after 48 hrs by MTT assay. Type of test: functional, cell-based. Summed up:
as §1

The subject of test [9] is MCF7. As to the kind of experiment: Cell cycle arrest in human MCF7 cells assessed as accumulation of cells at G2/M phase at >=250 nM after 24 hrs by propidium iodide double staining based flow cytometric analysis (reference value: 80%). The class given is functional. Summed up:
(§4)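 Log-phase cells seeded in 6-well plates and, once adhered, treated at 10-1000 nM; incubated in cycles of 6 h on/6 h off up to 48 h. Washed in cold PBS, fixed in 70% ethanol at -20 °C for at least 2 days. Stained with PI (50 µg/mL) 30 min on ice in the dark. 10,000 events on FL2-A vs FL2-W; G1/S/G2/M from DNA modelling. At least three repeats.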

The target of test [10] is T1, Tubulin (Homo sapiens). As to the kind of experiment: Ratio of Kd for colchicine to Kd for test compound for tubulin (unknown origin) by surface plasmon resonance analysis. Type of test: protein-complex assay. Summed up:
as §3

The target in test [11] is T1, Tubulin (Homo sapiens). The test is described as follows: Inhibition of tubulin polymerization in human HeLa cells assessed as cellular microtubule disorganization and H3 phosphorylation at 500 nM after 24 hrs by immunofluorescence based confocal microscopy. Type of test: cell-based. The method, boiled down: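 HeLa cells on glass coverslips were treated for 24 h at 25, 250 or 500 nM. They were fixed in 4% paraformaldehyde for 1 h and permeabilised with 0.2% Triton X-100 for 20 min. Anti-α-tubulin (1:50 in 2% BSA) was applied for 1 h at RT, then Alexa Fluor 488 anti-rabbit IgG (1:500) for 1 h, then DAPI for 20 min. Cells were imaged by fluorescence and confocal microscopy.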

The target in test [12] is T2, Tubulin (Sus scrofa) (UniProt P02554+P02550). As to the kind of experiment: Inhibition of porcine tubulin assembly assessed as tubulin growth inhibition at 2 uM incubated for 30 min by fluorometric analysis. The class given is protein assay. Summed up:
(§5)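 This was a centrifugation assay of tubulin assembly. Tubulin was held at 4 °C with 0.9 mM GTP and 6 mM MgCl2, and aggregates were removed at 90000 g for 10 min at 4 °C. Ligands at 0.05–2 µM (1% DMSO) were incubated for 30 min at 37 °C. Supernatants and pellets were diluted 1:5, and tubulin was read fluorometrically (ex 280, em 323) against standards. The 50% inhibitory concentration came from inhibition curves, as the mean of three experiments.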

For test [13], the system named is MCF7. As to the kind of experiment: Antiproliferative activity against human MCF7 cells assessed as reduction in cell viability after 48 hrs by MTT assay. Type of test: functional, cell-based. Particulars: MCF7, 48 h. The method, boiled down: as §1
The target in test [14] is T2, Tubulin (Sus scrofa). As to the kind of experiment: Inhibition of porcine tubulin assembly assessed as tubulin growth inhibition incubated for 30 min by fluorometric analysis. The class given is protein assay. The method, boiled down:
as §5

The test system of test [15] is HepG2. As to the kind of experiment: Antiproliferative activity against human HepG2 cells assessed as reduction in cell viability after 48 hrs by MTT assay. Type of test: functional, cell-based. Particulars: HepG2, 48 h. Summed up:
as §1

The nature of test [16]: Binding affinity to alpha/beta tubulin complex (unknown origin). Set-up: species or system Homo sapiens. The method, boiled down: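 SPR assay: tubulin immobilized up to 800 mDeg (response units). Ligands were diluted two-fold from 80 µM to 2.5 µM in PBS with 0.5% (v/v) DMSO and injected at 60 µL/min for 300 s. Running buffer was PBS with 0.5% DMSO, at 25°C.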
Test [17] can be described thus: Antiproliferative activity against human H8 cells assessed as reduction in cell viability after 48 hrs by MTT assay. Type of test: functional, cell-based. The method, boiled down: as §1
Test [18] deals with MCF7. The test is described as follows: Induction of apoptosis in human MCF7 cells at 500 nM after 48 hrs by Annexin V-FITC/propidium iodide staining-based flow cytometric analysis relative to control (reference value: 11.6%). Type of test: functional. The method, boiled down: as §2
Test [19] relates to MCF7. The test is described as follows: Induction of apoptosis in human MCF7 cells at 100 nM after 48 hrs by Annexin V-FITC/propidium iodide staining-based flow cytometric analysis relative to control (reference value: 11.6%). The class given is functional. Summed up: as §2
Test [20] concerns the target T1, Tubulin (Homo sapiens). The test is described as follows: Inhibition of tubulin polymerization in human HeLa cells assessed as contracted and rounded cells with disordered abnormal spindles and chromosomal misalignment at 500 nM after 24 hrs by immunofluorescence based confocal microscopy. The class given is cell-based. The method, boiled down:
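HeLa cells on glass coverslips were treated for 24 h at 25, 250 or 500 nM. They were fixed in 4% paraformaldehyde for 1 h and permeabilised with 0.2% Triton X-100 for 20 min. Cells were imaged by fluorescence and confocal microscopy.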

Test [21] relates to MCF7. As to the kind of experiment: Induction of apoptosis in human MCF7 cells at 10 nM after 48 hrs by Annexin V-FITC/propidium iodide staining-based flow cytometric analysis relative to control (reference value: 11.6%). Type of test: functional. The method, boiled down: as §2
(In general: Flow cytometry measures light scatter and fluorescence of single cells or particles in a stream.)

In test [22] the test system is MCF7. The test is described as follows: Cell cycle arrest in human MCF7 cells assessed as accumulation of cells at G2/M phase at 100 nM after 24 hrs by propidium iodide double staining based flow cytometric analysis. Type of test: functional. Summed up: as §4
The subject of test [23] is MCF7. As to the kind of experiment: Antitumor activity against human MCF7 cells xenografted in BALB/c nude mouse assessed as inhibition of tumor growth at 40 mg/kg administered for a week. Type of test: functional. Summed up: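 Male BALB/c nude mice, 4 weeks old, 15-20 g. Log-phase MCF-7 cells in DMEM, 0.1 mL of 1×10^6 cells/mL, injected subcutaneously into the hind leg. Calipers twice weekly; at about 90 mm3, groups of 5. Vehicle was isotonic saline plus 0.005% DMSO. Injected at 40 mg/kg for a week; tumour volume recorded daily.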

The test system of test [24] is MCF7. The test is described as follows: Cell cycle arrest in human MCF7 cells assessed as accumulation of cells at G2/M phase at 250 to 500 nM after 24 hrs by propidium iodide double staining based flow cytometric analysis. Type of test: functional. Summed up: as §4
For test [25], the system named is MCF7. The test is described as follows: Induction of apoptosis in human MCF7 cells at 50 nM after 48 hrs by Annexin V-FITC/propidium iodide staining-based flow cytometric analysis relative to control (reference value: 11.6%). The class given is functional. Summed up: as §2

Activity calls are given as the source filed them. The rule behind the calls is not given here.

T2 sequence (P02550 whole entry, looked up): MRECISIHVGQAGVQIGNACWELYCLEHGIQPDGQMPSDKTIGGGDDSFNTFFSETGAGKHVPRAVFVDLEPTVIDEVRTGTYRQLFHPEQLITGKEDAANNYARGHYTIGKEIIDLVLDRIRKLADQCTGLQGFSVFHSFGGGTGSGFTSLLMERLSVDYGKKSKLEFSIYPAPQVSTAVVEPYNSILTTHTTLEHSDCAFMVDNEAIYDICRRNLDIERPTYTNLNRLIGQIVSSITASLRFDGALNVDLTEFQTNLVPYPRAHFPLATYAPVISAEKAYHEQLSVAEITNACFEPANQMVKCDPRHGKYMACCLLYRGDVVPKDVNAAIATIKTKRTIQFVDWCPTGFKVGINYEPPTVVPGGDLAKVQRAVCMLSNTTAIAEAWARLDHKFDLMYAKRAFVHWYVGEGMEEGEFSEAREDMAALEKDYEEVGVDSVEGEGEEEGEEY
T2 sequence (P02554 whole entry, looked up): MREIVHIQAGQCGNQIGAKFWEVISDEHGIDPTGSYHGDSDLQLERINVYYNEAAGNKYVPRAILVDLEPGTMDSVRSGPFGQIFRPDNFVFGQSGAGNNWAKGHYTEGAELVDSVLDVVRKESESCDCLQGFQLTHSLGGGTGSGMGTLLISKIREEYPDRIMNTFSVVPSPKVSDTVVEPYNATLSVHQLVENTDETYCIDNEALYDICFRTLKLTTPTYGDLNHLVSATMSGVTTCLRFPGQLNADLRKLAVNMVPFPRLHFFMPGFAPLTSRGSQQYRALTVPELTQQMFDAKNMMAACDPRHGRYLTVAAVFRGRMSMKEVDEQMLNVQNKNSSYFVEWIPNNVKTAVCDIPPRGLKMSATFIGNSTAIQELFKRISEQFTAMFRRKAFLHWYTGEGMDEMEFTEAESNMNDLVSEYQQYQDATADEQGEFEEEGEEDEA

Usually Kd stands for the constant that tells how readily two partners part at equilibrium. By IC50 is commonly meant the concentration at which inhibition is half-maximal. In general, inhibition refers to the drop in the measured response relative to a control, in per cent. The term GI50 denotes the concentration giving 50% growth inhibition. What is called Ki is the equilibrium dissociation constant of an inhibitor or competing ligand from its target. A higher Ki goes with lower affinity. Consider `COc1cc([C@@H]2c3cc4c(cc3[C@@H](Nc3ccc5[nH]ncc5c3)[C@H]3COC(=O)[C@H]23)OCO4)cc(OC)c1OC`, for which, in test [1], the equilibrium dissociation constant (Kd) was determined as 9100 nM. Moreover, the concentration for half-maximal inhibition (IC50) in test [2] came out at 50600 nM; in test [3] it was 60800 nM; in test [4], 81800 nM; in test [6], 200 nM; in [8], 200 nM; in test [13], 200 nM. The IC50 was determined as 300 nM in [15] and 98400 nM in [17]. For the same compound, the Activity in [5] is 60%; in test [9] it was 45%. Further, the values for the Ratio in test [7] and in test [10] were 2.7 and 2.2, respectively. In addition, the inhibition entry in [11] is “Active”. Besides, the inhibition in test [12] amounted to 79%. Also, the GI50 in test [14] was less than 100 nM. The same compound yielded a Ki in test [16] of 60 nM.
One may read the inhibition in vivo as how much of the control response was suppressed. Regarding `COc1cc([C@@H]2c3cc4c(cc3[C@@H](Nc3ccc5cc[nH]c5c3)[C@H]3COC(=O)[C@H]23)OCO4)cc(OC)c1OC`, the Activity is 94.9% in test [18]; 93.5% in test [19]; 92.4 - 93% in test [5]; 10.5% in [21]; 50% in test [22]; 90% in test [24]. Besides, the Activity in [25] was determined as 20.1%. The Kd in [1] is 8100 nM. Besides, the 50% inhibitory concentration (IC50) in [2] stood at 94600 nM; in test [3], 69100 nM; in [4], 61600 nM; in test [6], 80 nM; in test [8], 80 nM; in test [13] it was 70 nM. Further, the IC50 in test [15] was 100 nM; in [17], 84500 nM. Further, the Ratio was 2.7 in [7] and 2.2 in test [10]. For the same compound, the inhibition result in [20] is “Active”. Moreover, the inhibition in test [12] is 88%. The inhibition in vivo at 40 mg/kg in test [23] was determined as 89.6%. In addition, in test [14], the concentration for 50% growth inhibition (GI50) is less than 100 nM. In [16], this compound returned a Ki of 10 nM.
